In the library only some 2.6% were active in any assay of this set; here they are far more common.
MC4R ag barr: human MC4R agonism via beta-arrestin; U2OS MC4R beta-arrestin complementation, luminescence; percent of melanotan II response, DMSO zero; 0.98% of 360,000 active; activation, % at 8.9 µM; P32245; AID 540308;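 active = activation above a per-plate cutoff, the mean activation of sample wells on that plate plus 3 SD, cut at about 8% in these data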
hiPSC survival: hiPSC single-cell survival enhancement; AID 602274; ATPlite luminescence; 100% = ROCK inhibitor wells, 0% = DMSO; survival enhancement, % at 20 µM; 0.044% of 360,000 active; in the data active = survival enhancement above about 18%;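 note: cells exposed to compounds for 16 hours before the ATP read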
Tb MetRS inh: Trypanosoma brucei MetRS inhibition; inhibition, % at 11.9 µM; purified T. brucei MetRS, ATP depletion, Kinase-Glo luminescence; 0.4% of 360,000 active; AID 624268;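 active = inhibition above a per-plate cutoff of the control wells' mean inhibition plus 3 SD, cut at about 5.5% in these data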
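Dosing: 11.9 µM single point; system: parasite MetRS enzyme; technique: luminescence of leftover ATP; times: 15 min enzyme-compound preincubation, 2 h reaction, 10 min detection, 25 °C; replicates: each compound tested once; read-out basis: percent inhibition relative to median high and low control wells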
ABCB6 inh 2: blocks the human ABCB6 transporter | Q9NP58 | K562-ABCB6 porphyrin accumulation, flow cytometry, 1 h; stronger effect = lower value | fluorescence ratio to DMSO, % at 10 µM | AID 602162 | 0.19% of 360,000 active;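 active = fluorescence ratio to DMSO below 75%, the collection mean minus 3 SD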;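 note: signal is porphyrin accumulated inside mitochondria; lower ratio means ABCB6 inhibition with less porphyrin fluorescence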
Target sequence (Q9NP58 whole entry, looked up): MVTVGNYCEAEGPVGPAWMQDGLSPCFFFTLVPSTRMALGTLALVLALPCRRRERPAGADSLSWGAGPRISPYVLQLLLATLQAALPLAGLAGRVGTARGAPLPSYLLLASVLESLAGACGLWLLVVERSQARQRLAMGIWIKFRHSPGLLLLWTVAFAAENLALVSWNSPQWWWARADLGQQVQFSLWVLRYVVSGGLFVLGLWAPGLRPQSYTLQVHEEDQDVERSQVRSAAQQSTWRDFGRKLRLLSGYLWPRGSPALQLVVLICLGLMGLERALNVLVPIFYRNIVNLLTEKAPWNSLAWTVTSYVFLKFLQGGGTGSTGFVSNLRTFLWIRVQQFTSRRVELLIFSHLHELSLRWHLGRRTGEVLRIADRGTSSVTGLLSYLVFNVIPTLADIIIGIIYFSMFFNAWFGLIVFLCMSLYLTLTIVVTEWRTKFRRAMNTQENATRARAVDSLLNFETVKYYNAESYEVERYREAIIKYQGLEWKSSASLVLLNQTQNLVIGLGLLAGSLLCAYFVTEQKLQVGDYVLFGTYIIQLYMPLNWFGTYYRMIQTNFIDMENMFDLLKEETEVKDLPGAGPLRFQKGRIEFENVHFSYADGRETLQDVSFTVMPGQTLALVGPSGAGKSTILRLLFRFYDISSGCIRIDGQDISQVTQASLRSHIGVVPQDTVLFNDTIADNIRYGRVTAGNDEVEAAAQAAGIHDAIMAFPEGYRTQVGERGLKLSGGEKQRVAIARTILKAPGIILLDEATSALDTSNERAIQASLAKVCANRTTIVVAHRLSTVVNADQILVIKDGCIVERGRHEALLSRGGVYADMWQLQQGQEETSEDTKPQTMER
Exocytosis inh: blocks lytic granule exocytosis; TALL-104 LAMP-1 surface exposure, flow cytometry; cells stimulated with thapsigargin and PMA; inhibition, % at 10 µM; 0.66% of 360,000 active;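 active = inhibition above about 55%, limit read from the data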
MC4R antag cAMP: antagonists of human melanocortin 4 receptor (MC4R). P32245. MC4R-expressing cells, MTII-stimulated cAMP, LANCE TR-FRET. inhibition, % at 6.5 µM. 0.48% of 360,000 active;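 active = inhibition above its plate's cutoff, the mean of tested wells on that plate plus 3 SD, cut at about 29% in these data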
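material = U2OS cells stably expressing human melanocortin 4 receptor (MC4R) | also added = Melanotan II challenge | dosing = single nominal compound dose of 6.5 µM | detection = TR-FRET with Eu-cAMP and labeled anti-cAMP, 671 nm | replication = singlicate | timing = compound 30 min, challenge 1 h, detection 1 h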
Tb MetRS conf: Trypanosoma brucei MetRS inhibition confirmed. shares compounds with Tb MetRS inh. T. brucei MetRS enzyme, luminescence (ATP depletion). inhibition, % at 11.9 µM. 93% of 1,400 active. AID 624412; in the data active = inhibition above about 7%
Jurkat cytotox: Jurkat T cell cytotoxicity for MetRS hits | shares compounds with Tb MetRS inh | Jurkat cells viability, ATP luminescence | inhibition, % at 8.3 µM | 12% of 1,400 active | AID 624413; in the data active = inhibition above about 15%
TbMetRS FP orth: T. brucei MetRS inhibition, orthogonal assay. AID 651607. 44% of 1,400 active. purified T. brucei MetRS, fluorescence polarization. shares compounds with Tb MetRS inh. inhibition, % at 11.9 µM; in the data active = inhibition above about 17%
Numbers stand for hits; n = inactive; x = no result shown.

SMILES	MC4R ag barr	hiPSC survival	Tb MetRS inh	ABCB6 inh 2	Exocytosis inh	MC4R antag cAMP	Tb MetRS conf	Jurkat cytotox	TbMetRS FP orth
CC(C)CCNC(=O)C1(C)CCN1Cc1ccc(-c2ccccn2)cc1 (centres undefined)	n	n	n	n	n	n	x	x	x
CC(C)(C)c1ccc(S(=O)(=O)NCCc2ccncc2)cc1	n	n	n	n	n	n	x	x	x
COc1cc(C2C(C#N)=C(N)Oc3cc(O)ccc32)cc2c1OCO2 (centres undefined)	n	n	14	n	n	n	n	36	n
O=C(CSc1nnc2c(n1)[nH]c1ccccc12)NCc1ccccc1F	n	n	6.5	n	n	n	44	n	27
CNCc1ccccc1OCc1ccccc1F	n	n	n	n	n	n	x	x	x
O=C1CN2NC(=S)N(c3ccccc3)C2=CN1c1ccc(Cl)cc1	n	n	n	n	n	n	x	x	x
CCCCC[C@H](O)/C=C/[C@H]1CCC(=O)[C@@H]1CCCCCCC(=O)N1CCCCC1CO (some centres undefined)	n	n	n	n	n	n	x	x	x
COc1ccc(CCN2C(=S)N(C)C(=O)C2CC(=O)Nc2ccc(F)cc2)cc1 (centres undefined)	n	n	58	n	n	n	81	n	51
O=C(CCN1CCCCC1)c1ccc2c(c1)OCCO2	n	n	n	n	n	n	x	x	x
COc1ccc(OC2OC3COC(C)(C)OC3C(O)C2NC(C)=O)cc1 (centres undefined)	n	n	n	n	n	n	x	x	x
CCCc1nn(C)c(C(=O)Nc2cccc(CC)c2)c1Cl	n	n	n	n	n	n	x	x	x
COc1ccc(CN2CCNC(=O)C2CC(=O)NC2CCCCCCC2)cc1C (centres undefined)	n	n	n	n	n	n	x	x	x
COc1ccc(-c2cc(=O)n(CCC#N)[nH]2)cc1	n	n	16	n	n	n	n	n	n
CN(C)/C=C(\C=N\OCc1ccc(Cl)cc1Cl)C(=O)Nc1ccc(Cl)c(Cl)c1	n	n	66	n	n	n	9.2	n	n
O=C(CNc1cc(S(=O)(=O)N2CCOCC2)ccc1NCC1CCCO1)Nc1ccccc1F (centres undefined)	n	n	11	n	n	n	n	n	n
CSc1ncc2[nH]c(C(O)c3ccccc3)nc2n1 (centres undefined)	n	n	n	n	n	n	x	x	x
Oc1ccc(/C=N/Nc2ccnc3cc(Cl)ccc23)cc1O	n	n	5.6	n	n	n	13	77	26
CC1CCCN(S(=O)(=O)c2ccc(NC(=O)CNC3CCCC3)cc2)C1 (centres undefined)	n	n	n	n	n	n	x	x	x
c1ccc(CNc2ccc(N3CCOCC3)cc2)cc1	n	n	n	n	n	n	x	x	x
C[C@H](CO)N1C[C@H](C)[C@@H](CN(C)S(=O)(=O)c2ccccc2)Oc2c(NC(=O)Nc3ccccc3)cccc2C1=O	n	n	16	n	n	n	35	n	n
COc1ccccc1NS(=O)(=O)c1cc(NC(=O)Nc2ccccc2)ccc1N1CCCCC1	n	n	6.2	n	n	n	11	n	17
O=C(CNC(=O)c1cccc(Br)c1)N/N=C/c1ccc[nH]1	n	n	20	n	n	n	53	n	24
Brc1ccc2[nH]c3c(NCc4ccccn4)ncnc3c2c1	n	n	83	n	n	n	88	n	79
CN(CC(=O)Nc1cccc(F)c1)C(=O)c1ccc(-n2cncn2)c([N+](=O)[O-])c1	n	n	51	n	n	n	84	n	51
CCOc1ccc(NC(=O)c2sc3nc(C)nc(N4CCOCC4)c3c2C)cc1	n	n	n	n	n	n	x	x	x
SMILES	MC4R ag barr	hiPSC survival	Tb MetRS inh	ABCB6 inh 2	Exocytosis inh	MC4R antag cAMP	Tb MetRS conf	Jurkat cytotox	TbMetRS FP orth
O=C(C[C@H]1C(=O)N(Cc2cccnc2)C[C@@H]1Cc1ccccc1)Nc1ccc(Br)cc1	n	n	41	n	n	n	67	n	41
CC1CCC(NC(=O)c2ccc(-n3cncn3)c([N+](=O)[O-])c2)CC1 (centres undefined)	n	n	12	n	n	n	52	n	24
C[C@H]1CN([C@@H](C)CO)C(=O)Cc2cc(NC(=O)Nc3ccccc3)ccc2O[C@H]1CN(C)Cc1ccccc1	n	n	9.5	n	n	n	31	n	20
COc1ccc(OCC(O)CNC(=O)Nc2ccc(F)cc2)cc1 (centres undefined)	n	n	5.7	n	n	n	18	n	n
O=C(COC(=O)C1CC2CCCC(C1)C2=O)Nc1ccc(Cl)cn1 (centres undefined)	n	n	n	n	n	n	x	x	x
COc1cccc(C(c2c(C)[nH]n(-c3ccccc3)c2=O)c2c(C)[nH]n(-c3ccccc3)c2=O)c1O	n	n	8.1	n	n	n	n	n	n
CS(=O)(=O)n1nc(-c2ccc(Cl)cc2)nc1SCc1ccccc1	n	n	6.7	n	n	n	n	n	n
COc1ccc(-n2cc(CNCCCn3ccnc3)c(-c3cccc(F)c3)n2)cc1	n	n	16	n	n	n	n	n	n
CCN1CCCC1Cn1cnc2c([nH]c3ccc(Cl)cc32)c1=O (centres undefined)	n	n	10	n	n	n	14	n	n
Cc1cc(NC(=O)c2ccc(C)c([N+](=O)[O-])c2)no1	n	n	n	n	n	n	x	x	x
COc1cccc(/C=C/C(=O)OCC(=O)c2ccc(Br)cc2)c1	n	n	n	n	n	n	x	x	x
COc1ccc(S(=O)(=O)N(C)C[C@H]2Oc3c(NC(=O)Nc4ccccc4)cccc3C(=O)N([C@H](C)CO)C[C@@H]2C)cc1	n	n	n	n	n	n	x	x	x
Cc1cccc(OCC(=O)OCC(=O)N2CCN(C(=O)c3ccco3)CC2)c1C	n	n	n	n	n	n	x	x	x
Cc1nn(C)c(Oc2ccccc2)c1CCNS(=O)(=O)c1ccccc1	n	n	n	n	n	n	x	x	x
COc1ccc(CNc2ncnc3c2[nH]c2ccccc23)cc1	n	n	88	n	n	n	94	24	73
Cc1ccc(C(=O)N/N=C\c2ccc(OC(=O)c3cccc(F)c3)cc2)cn1	n	n	n	n	n	n	x	x	x
O=C(Cc1cccc(Cl)c1)Nc1ccc(Br)cc1	n	n	40	n	n	n	61	n	39

Assay outcomes from PubChem.
